In general, viability refers to a read-out of living cells in per cent, often relative to untreated cells. Broadly, the inhibition is the relative decrease from the control value, in per cent.

Assay [1] can be described thus: OD615 S. cerevisiae growth inhibition, permissive medium, pilot counter-assay, permissive growth control for S. cerevisiae lifespan shortening project (AID 705;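 active = growth inhibition above 25% in both replicates, a cutoff set 3 SD above the mean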). Particulars: OD615, 24 h, at 10 µM, active compounds read high. Put shortly: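 System: S. cerevisiae with engineered DeaD lifespan system. Medium: SC raffinose/galactose permissive medium. Doses: single compound dose of 10 µM, 0.25% DMSO final. Schedule: 24 h exposure, 30 °C. Measured by: OD615 turbidity read. Read-out: growth inhibition.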

Assay [2] in a line: Restrictive medium S. cerevisiae growth inhibition, OD615, pilot screen of yeast lifespan reduction project, restrictive growth control (AID 706;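 active = growth inhibition above a set limit, 3 SD over mean compound inhibition, in both replicates, cut at about 43% in these data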). Particulars: OD615, 48 h, at 10 µM, active compounds read high. The gist of the method: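 Assay system – genetically modified Saccharomyces cerevisiae, DeaD replicative lifespan assay strain · Medium – CSMM-D glucose medium · Doses – 10 µM compound, 0.25% DMSO · Times – 4 h pre-incubation, 48 h exposure at 30 °C · Signal – optical density at 615 nm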

Assay [3] in a line: viability gain of MRP-1-high H69AR cells under doxorubicin, pilot screen, MRP-1 activator project, CellTiter-Glo, duplicate (AID 807;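 active = viability increase at or above a cutoff of the median across tested compounds plus 3 SD, cut at about 8.5% in these data, passing the limit was not always enough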;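 note: compound pretreatment 18-22 h then 72 h combined with doxorubicin; 0% = doxorubicin alone and 100% = vehicle without doxorubicin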). Particulars: H69AR viability with doxorubicin, CellTiter-Glo luminescence; at 10 µM; active compounds read high. On the technique in general: ATP-based viability assays read luminescence as a measure of living cells.
A short description of assay [4]: growth suppression of beta-catenin knockout HCT116, pilot screen, human colon tumor cells (AID 823;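 active = cell viability at or below a set limit in both duplicate runs, the limit being the all-compound median minus 4 SD, cut at about 23% in these data, passing the limit was not always enough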;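 note: 0% = wells killed by 20 µM Hyamine and 100% = untreated DMSO cell wells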). The following applies: CellTiter-Glo, 60 h, at 10 µM, active compounds read low.
Assay [5] in a line: growth suppression of PTEN-deleted HCT116, pilot screen, cell-based, HCT116 clonal line, CellTiter-Glo (AID 824).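 Note: 0% = 20 µM Hyamine control and 100% = vehicle cell control.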 The following applies: 60 h, at 10 µM, active compounds read low.
Assay [6] is described as follows: inhibitors of the yeast RAM network, pilot screen, dse1pr::URA3 reporter, 5-FOA selection (AID 869;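 active = inhibition over a set limit, the all-compound mean plus 3 SD, in both replicate runs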;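 note: 0% = DMSO wells with no growth and 100% = 10 µM 1-NA-PP1 with full growth; RAM network block rescues cells from 5-FOA so hits raise OD615 growth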). The following applies: S. cerevisiae dse1pr::URA3 5-FOA growth, OD615, 2 d; at 10 µM; active compounds read high; strain carries analog-sensitive mutant Cbk1 kinase.
A short description of assay [7]: RAM signaling pathway blockade in yeast – S. cerevisiae, Pdr1DBD-CYC8 efflux-inhibited sensitized strain, primary screen (AID 1298;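 active = RAM network inhibition above 8.4% in each of two replicates, 3 SD over the compound average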;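 note: 0% = DMSO untreated cells without growth and 100% = 10 µM 1-NA-PP1 full growth; higher means more yeast growth rescued from 5-FOA killing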). Particulars: S. cerevisiae cbk1-as DSE1-URA3 strain, 5-FOA growth OD615, 2 d; at 50 µM; active compounds read high.

A number with no mark means an inactive call. Records with an inconclusive call do not appear. Calls of active or inactive are those of the source.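 Rule for the calls, unless noted: active = viability at or below 27.92% in each of two runs, the all-compound median minus 4 SD; inconclusive = no clear call, values can overlap the other calls; inactive = the rest.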

Turning to `COc1cccc(NC=C2C(=O)OC(C)(C)OC2=O)c1`, the growth inhibition in assay [1] is -11%; in assay [2] it was -2.86%. The viability increase in assay [3] is -1.97%. Further, the viability in assay [4] was 98.7%; in assay [5] it was 106%. Besides, in assay [6], the inhibition was 0.94%. Moreover, in assay [7], the RAM network inhibition is 2.55%.
On to `Cc1cc(C)n(/N=C/c2c[nH]c3ccccc23)c(=O)c1`, for which the results for the growth inhibition in assay [1] and in assay [2] were -12.3% and -5.84%, respectively. Also, in assay [3], the viability increase was -3.53%. The viability in assay [4] is 100%; in assay [5] it was 102%. Also, the inhibition in assay [6] was 0.785%. Moreover, the RAM network inhibition in assay [7] was 2.38%.
Consider `CCCN1CCN(C(=O)Cn2ncc3ccccc32)CC1`, for which the growth inhibition in assay [1] was -12.4%; in assay [2] it was -16.9%. In addition, the viability increase in assay [3] was -2.31%. Further, the viability in assay [4] is 100%; in assay [5], 98.2%. Also, the inhibition in assay [6] was 1.26%. Moreover, the RAM network inhibition in assay [7] is 3.84%.
On to `COc1ccc(Cl)cc1NC(=O)CSc1nnc(Cn2c(=O)sc3ccccc32)n1C`, for which the growth inhibition in assay [1] was -8.82%; in assay [2], -14.1%. Further, in assay [3], the viability increase is -2.64%. Further, the viability in assay [4] is 96.6%; in assay [5], 95.6%. Further, the inhibition in assay [6] was 4.87%. Besides, in assay [7], the RAM network inhibition is 7.45%.
With `NC(=O)CSc1nc2ccccc2n1-c1ccccc1`, the growth inhibition is -9.13% in assay [1] and 1.74% in assay [2]. For the same compound, the viability increase in assay [3] was -0.83%. Moreover, the viability in assay [4] is 99%; in assay [5], 97.5%. In assay [6], the inhibition is 0.02%. Also, the RAM network inhibition in assay [7] is 0.62%.
For the compound `COc1ccccc1NC(=O)N1CCN(c2ccccn2)CC1`, the growth inhibition in assay [1] was -12.1%; in assay [2] it was -7.1%. Also, the viability increase in assay [3] is 0.85%. Also, the figures for the viability in assay [4] and in assay [5] were 103% and 104%, respectively. Besides, the inhibition in assay [6] was 2.67%. The RAM network inhibition in assay [7] was 4.32%.
Turning to `Cc1ccc(-c2nnc3ccc(SC(C)C(=O)O)nn23)cc1` (stereo not drawn), the growth inhibition in assay [1] was 13.9%; in assay [2], 60.9% (active). In addition, the viability increase in assay [3] was -1.29%. For the same compound, the results for the viability in assay [4] and in assay [5] were 99.1% and 97.8%, respectively. Also, the inhibition in assay [6] is 2.31%. Further, in assay [7], the RAM network inhibition is 3.9%.
With `CN(C)Cc1c(O)ccc2occ(C(O)c3ccccc3)c12` (stereo not drawn), the growth inhibition in assay [1] was -13.2%; in assay [2], -4.58%. Besides, in assay [3], the viability increase is -3.71%. Moreover, the viability in assay [4] was 77.2%; in assay [5], 82.5%. Further, in assay [6], the inhibition is 1.07%. Also, the RAM network inhibition in assay [7] is 4.33%.
For `Cc1onc(-c2ccccc2Cl)c1C(=O)Nc1ccc(OCC(=O)N2CCOCC2)cc1`, the figures for the growth inhibition in assay [1] and in assay [2] were 2.78% and 5.62%, respectively. Also, the viability increase in assay [3] was -2.3%. Also, the viability is 104% in assay [4] and 99.5% in assay [5]. The inhibition in assay [6] is 1.5%. The RAM network inhibition in assay [7] is 5.11%.
As for `O=C1NC(c2ccco2)Nc2sc3c(c21)CCN(Cc1ccccc1)C3` (stereo not drawn), the growth inhibition in assay [1] was 4.68%; in assay [2], 17.8%. The viability increase in assay [3] was -3.01%. In addition, the viability is 103% in assay [4] and 94% in assay [5]. Besides, the inhibition in assay [6] was 1.84%. Besides, the RAM network inhibition in assay [7] is 3.69%.
In the case of `CCCCSC1=C(C#N)C(c2ccccc2C)CC(=O)N1` (stereo not drawn), the growth inhibition in assay [1] was -14.2%; in assay [2], 3.23%. In addition, the viability increase in assay [3] is -2.96%. For the same compound, the values for the viability in assay [4] and in assay [5] were 95.1% and 79.6%, respectively. In assay [6], the inhibition is 1.03%. In assay [7], the RAM network inhibition was 5.84%.
Regarding `CCSCCOC(=O)C1=C(C)NC(=O)NC1c1ccccc1` (stereo not drawn), the growth inhibition was -4.77% in assay [1] and -1.22% in assay [2]. Besides, in assay [3], the viability increase is 0.68%. The viability was 105% in assay [4] and 98.1% in assay [5]. Besides, the inhibition in assay [6] was 1.47%. Moreover, the RAM network inhibition in assay [7] is 0.3%.
For the compound `Brc1ccc(-c2noc(COc3ccc4c(c3)CCC4)n2)o1`, the growth inhibition in assay [1] was -10.2%; in assay [2] it was -11.6%. Further, the viability increase in assay [3] was 2.86%. Further, the viability was 95.8% in assay [4] and 105% in assay [5]. Further, the inhibition in assay [6] was 1.22%. For the same compound, in assay [7], the RAM network inhibition was 4.46%.
Regarding `Cc1ccc(S(=O)(=O)Nc2ccc3nc(N)sc3c2)cc1`, the growth inhibition in assay [1] is 6.55%; in assay [2] it was 13.4%. In assay [3], the viability increase is -4.39%. Moreover, the viability in assay [4] is 82.6%; in assay [5], 85.5%. For the same compound, the inhibition in assay [6] is 0.19%. Further, in assay [7], the RAM network inhibition was 2.92%.
